Assay results from different studies.
Compare with care: the assays were run in different laboratories.
Target: Serine/threonine-protein kinase ULK1 (ULK1, Homo sapiens, UniProt O75385)
Effect on: enzyme activity
Action: inhibitor
Sequence (O75385 1-1050, as in one of the studies): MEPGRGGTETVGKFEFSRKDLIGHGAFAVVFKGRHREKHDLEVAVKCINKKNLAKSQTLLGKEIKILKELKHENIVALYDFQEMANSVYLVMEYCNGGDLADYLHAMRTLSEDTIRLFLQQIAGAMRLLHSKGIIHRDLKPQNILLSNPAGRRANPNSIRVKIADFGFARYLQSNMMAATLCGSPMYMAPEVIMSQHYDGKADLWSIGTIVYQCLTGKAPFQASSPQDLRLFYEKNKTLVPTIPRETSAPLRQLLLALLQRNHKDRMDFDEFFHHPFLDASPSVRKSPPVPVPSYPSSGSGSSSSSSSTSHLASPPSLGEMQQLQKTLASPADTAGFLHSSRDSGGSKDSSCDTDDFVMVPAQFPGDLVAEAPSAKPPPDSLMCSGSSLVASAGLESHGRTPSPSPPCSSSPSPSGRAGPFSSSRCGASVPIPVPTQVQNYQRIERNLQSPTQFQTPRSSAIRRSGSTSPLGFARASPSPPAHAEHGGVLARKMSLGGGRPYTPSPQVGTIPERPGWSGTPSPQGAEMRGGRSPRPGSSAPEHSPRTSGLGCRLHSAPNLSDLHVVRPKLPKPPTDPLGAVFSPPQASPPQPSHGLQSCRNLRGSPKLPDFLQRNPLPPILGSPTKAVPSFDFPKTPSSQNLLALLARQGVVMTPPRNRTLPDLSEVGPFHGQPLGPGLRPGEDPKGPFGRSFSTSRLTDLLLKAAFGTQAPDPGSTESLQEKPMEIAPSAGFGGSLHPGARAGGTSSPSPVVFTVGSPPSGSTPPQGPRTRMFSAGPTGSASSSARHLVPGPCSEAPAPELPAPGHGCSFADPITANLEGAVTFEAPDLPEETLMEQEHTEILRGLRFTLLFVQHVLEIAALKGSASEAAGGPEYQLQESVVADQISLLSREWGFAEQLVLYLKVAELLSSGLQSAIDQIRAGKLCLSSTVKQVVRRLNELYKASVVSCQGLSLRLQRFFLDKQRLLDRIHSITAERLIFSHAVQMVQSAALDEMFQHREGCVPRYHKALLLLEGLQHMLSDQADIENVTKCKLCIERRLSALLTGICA

Compound	test	setting	remaining activity [%]
Cc1sc(C(=O)NC2COC2)cc1-n1cc(NC(=O)Nc2c(F)cccc2Cl)cn1		10 µM	77.3
CC(C)(O)[C@H]1CC[C@H](Nc2ccc3ncc(-c4cccc(C(F)(F)F)c4)n3n2)CC1		1 µM	96.2
O=C(Nc1cnn(-c2csc(C(=O)NC3COC3)c2)c1)Nc1c(F)cccc1Cl		5 µM	93.9
O=C(NCCCNc1nc(Nc2cccc(NC(=O)N3CCCC3)c2)ncc1C1CC1)C1CCC1	radiometric	1 µM	17
COc1cc(Cl)c(C(=O)N[C@@H](CN[C@H]2CC[C@@H](N)CC2)Cc2ccc(C#N)cc2)cc1-c1ccc(CN[C@H](C)c2ccc(C)cc2)o1		1 µM	95
Cc1nn(CC(F)(F)F)cc1Nc1nccc(NCc2ccc(S(N)(=O)=O)cc2)n1	radiometric	1 µM	99
COc1cc(Nc2cnc(C#N)c(O[C@H](C)CN(C)C)n2)ncc1-c1cnn(C)c1	radiometric	1 µM	60
Cc1ccc(C(=O)Nc2ccc(CN3CCN(C)CC3)c(C(F)(F)F)c2)cc1C#Cc1cnc2cccnn12		23.5 nM	76
